Reference: ChEMBL document CHEMBL4190227, “Syntheses, toxicities and anti-inflammation of H2S-donors based on non-steroidal anti-inflammatory drugs” (Eur J Med Chem, 2017)
Calls of active or inactive are those of the source. No cut-off for these calls is given here.

Assays:
[1] = Drug degradation in phosphate buffer assessed as H2S release by measuring test compound half life at 40 uM measured every 5 mins in presence of TECP by UV-Vis spectrometry; assay type: physicochemical
How it was run: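 Sulfide release at 37.5 °C: donor (40 mM THF stock) added to pH 7.4 phosphate buffer with 1.0 mM TECP; aliquots taken every 5 min into methylene blue cocktail (zinc acetate, N,N-dimethyl-1,4-phenylenediamine, FeCl3 in HCl), A670 read 15 min later; H2S from Na2S calibration curve; concentration vs time curve; four independent experiments.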

L02 = test: Cytotoxicity against human LO2 cells assessed as reduction in cell survival after 24 hrs by MTT assay; assay type: cell-based; conditions: L02, 24 h
HepG2 = test: Cytotoxicity against human HepG2 cells assessed as reduction in cell survival after 24 hrs by MTT assay; assay type: cell-based; conditions: HepG2, 24 h
[2] = Drug degradation in phosphate buffer assessed as H2S release by measuring test compound half life at 40 uM measured every 5 mins in presence of L-cysteine by UV-Vis spectrometry; assay type: physicochemical
How it was run: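 Sulfide release at 37.5 °C: donor (40 mM THF stock) added to pH 7.4 phosphate buffer with 1.0 mM L-cysteine; aliquots taken every 5 min into zinc acetate/N,N-dimethyl-1,4-phenylenediamine/FeCl3 in HCl, A670 read 15 min later; H2S quantified against Na2S standard curve (5–150 μM); release curve plotted vs time; four independent experiments.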

RAW264.7 [3] = test: Antiinflammatory activity in mouse RAW264.7 cells assessed as reduction in LPS-induced TNFalpha levels incubated for 24 hrs post LPS induction by ELISA; assay type: functional, cell-based
How it was run: (§1)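 LPS (1 μg/mL) for 4 h, then compound at 10, 50, 100 μM for 24 h; cells lysed in RIPA, spun 12,000×g 10 min, protein normalised by BCA to 0.1 mg/mL; target (TNF-α, HO-1, IL-10 or COX-2) quantified by sandwich ELISA kit with mouse-specific polyclonal antibodies; four independent experiments.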

Danio rerio [4] = species: Danio rerio; test: Toxicity in AB zebrafish embryo assessed as rate of embryo malformation at 0.5 to 20 uM measured at 96 hrs post fertilization by stereoscopic dissecting light microscopic analysis relative to DMF; assay type: organism-based; conditions: in vivo
How it was run: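 AB embryos exposed from 4 hpf through 96 hpf to compound or DMF vehicle (1:1000); malformations scored at 96 hpf under stereoscopic dissecting microscope; 100 embryos per group in three replicates; three independent experiments, mean ± SD.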

RAW264.7 [5] = test: (§2) Cytotoxicity against mouse RAW264.7 cells assessed as cell viability at 10 to 100 uM treated for 24 hrs in absence of LPS by MTT assay; assay type: cell-based; conditions: raw264.7, 24 h, 100 µM
How it was run: (§3)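 Macrophages in high-glucose DMEM + 10% heat-inactivated FBS, 2 mM glutamine, 37 °C, 5% CO2; exposed 24 h to 10, 50, 100 μM with or without LPS 1 μg/mL; MTT added 4 h, formazan dissolved in DMSO, A570, expressed as % of control; four independent experiments.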

Danio rerio [6] = species: Danio rerio; test: Toxicity in AB zebrafish embryo assessed as reduction in hatching rate of embryos up to 5 uM measured at 48 hrs post fertilization by dissecting light microscopic analysis; assay type: organism-based; conditions: in vivo
How it was run: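 AB embryos exposed from 4 to 72 hpf to compound (0.5–20 μM) or DMF vehicle (1:1000), one embryo per well; hatch rate scored at 48 hpf; n=100 per group in three replicates; three independent experiments, mean ± SD.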

RAW264.7 [7] = test: Antiinflammatory activity in mouse RAW264.7 cells assessed as increase in LPS-induced HO-1 expression at 100 uM incubated for 24 hrs post LPS induction by ELISA relative to contol; assay type: functional; how it was run: as §1
RAW264.7 [8] = test: Antiinflammatory activity in mouse RAW264.7 cells assessed as increase in LPS-induced HO-1 expression incubated for 24 hrs post LPS induction by ELISA; assay type: functional, cell-based; how it was run: as §1
RAW264.7 [9] = test: Antiinflammatory activity in mouse RAW264.7 cells assessed as LPS-induced TNFalpha levels at 100 uM incubated for 24 hrs post LPS induction by ELISA relative to control; assay type: functional; how it was run: as §1
RAW264.7 [10] = test: Inhibition of LPS-induced COX2 expression in mouse RAW264.7 cells at 10 to 100 uM incubated for 24 hrs post LPS induction by ELISA; assay type: functional, cell-based; how it was run: as §1
[11] = biological target: T1, Nitric oxide synthase, inducible (Mus musculus) (UniProt P29477); test: Inhibition of iNOS in mouse RAW264.7 cells assessed as reduction in LPS-induced NO production administered for 24 hrs post LPS induction by Griess method; assay type: cell-based
T1 sequence (whole entry): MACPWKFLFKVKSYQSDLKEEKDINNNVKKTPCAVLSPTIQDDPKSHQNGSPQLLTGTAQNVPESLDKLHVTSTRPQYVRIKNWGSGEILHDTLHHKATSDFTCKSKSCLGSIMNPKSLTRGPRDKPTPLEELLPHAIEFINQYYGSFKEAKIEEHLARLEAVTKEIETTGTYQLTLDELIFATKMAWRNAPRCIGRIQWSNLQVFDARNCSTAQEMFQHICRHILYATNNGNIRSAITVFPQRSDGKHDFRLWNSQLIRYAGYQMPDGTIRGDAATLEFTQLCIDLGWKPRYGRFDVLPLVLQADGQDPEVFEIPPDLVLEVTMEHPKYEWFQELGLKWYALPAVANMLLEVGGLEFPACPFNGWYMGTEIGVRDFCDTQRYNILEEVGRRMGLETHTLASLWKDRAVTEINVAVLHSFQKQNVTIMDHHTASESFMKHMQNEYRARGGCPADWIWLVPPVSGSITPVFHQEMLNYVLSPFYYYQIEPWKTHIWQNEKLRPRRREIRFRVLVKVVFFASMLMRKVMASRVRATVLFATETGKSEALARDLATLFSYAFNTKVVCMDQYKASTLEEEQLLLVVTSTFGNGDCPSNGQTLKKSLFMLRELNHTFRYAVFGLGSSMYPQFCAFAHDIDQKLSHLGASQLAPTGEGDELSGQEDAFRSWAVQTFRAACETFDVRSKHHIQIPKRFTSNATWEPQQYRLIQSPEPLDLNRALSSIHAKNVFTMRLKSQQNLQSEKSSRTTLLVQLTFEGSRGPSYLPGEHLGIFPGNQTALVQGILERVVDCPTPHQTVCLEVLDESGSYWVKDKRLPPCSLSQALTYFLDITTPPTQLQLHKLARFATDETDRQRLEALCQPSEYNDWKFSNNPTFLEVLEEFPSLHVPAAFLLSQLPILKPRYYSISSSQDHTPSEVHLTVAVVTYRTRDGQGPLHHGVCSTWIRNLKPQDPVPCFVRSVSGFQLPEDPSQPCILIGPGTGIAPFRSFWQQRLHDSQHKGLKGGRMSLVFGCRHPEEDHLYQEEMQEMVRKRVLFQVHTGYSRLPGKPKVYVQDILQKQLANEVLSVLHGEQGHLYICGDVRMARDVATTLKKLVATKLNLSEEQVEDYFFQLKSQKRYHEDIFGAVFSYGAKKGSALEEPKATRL
How it was run: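 RAW264.7 cells stimulated with LPS 1 μg/mL for 4 h, then compound (10, 50, 100 μM) for 24 h; culture medium reacted with Griess reagents I and II, absorbance 570 nm; nitrite from sodium nitrite standard curve (0–100 μM in medium); four independent experiments, mean ± SD.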

RAW264.7 [12] = test: (§4) Cytotoxicity against mouse RAW264.7 cells assessed as cell viability at 10 to 100 uM treated for 24 hrs post LPS induction by MTT assay; assay type: cell-based; conditions: raw264.7, 24 h, 100 µM; how it was run: as §3
RAW264.7 [13] = test: Antiinflammatory activity in mouse RAW264.7 cells assessed as increase in IL10 levels at 10 to 100 uM measured after 24 hrs in absence of LPS by ELISA; assay type: functional, cell-based
How it was run: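 Macrophages exposed 24 h to 10, 50, 100 μM without LPS; lysates (RIPA, 12,000×g spin) normalised by BCA to 0.1 mg/mL protein; IL-10 measured by mouse-specific sandwich ELISA kit; four independent experiments, mean ± SD.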

RAW264.7 [14] = test: Antiinflammatory activity in mouse RAW264.7 cells assessed as increase in LPS-induced IL10 levels at 10 to 100 uM incubated for 24 hrs post LPS induction by ELISA; assay type: functional, cell-based; how it was run: as §1
[15] = as §2; assay type: cell-based; conditions: RAW264.7 cells, read-out: Activity; how it was run: as §3
RAW264.7 [16] = test: Inhibition of LPS-induced COX2 expression in mouse RAW264.7 cells at 100 uM incubated for 24 hrs post LPS induction by ELISA relative to control; assay type: functional; conditions: RAW264.7, 24 h, read-out: INH; how it was run: as §1
[17] = as §4; assay type: cell-based; conditions: RAW264.7 cells, read-out: Activity; how it was run: as §3

Structure (SMILES) | half-life at 40 µM [1] | IC50 (L02) | IC50 (HepG2) | also measured
NC(=S)c1ccccc1 | 0.9 min |  |  | 
Oc1ccc(-c2cc(=S)ss2)cc1 | 3.9 min |  |  | 
O=C(O)CCCCC1CCSS1 (stereo not drawn) [LIPOIC ACID, ALPHA] |  |  |  | half-life at 40 µM [2]: 118 min
O=C(CCCCC1CCSS1)Oc1ccc2ccc(=O)oc2c1 (stereo not drawn) |  | 2540 µM | 917 µM | half-life at 40 µM [2]: 4.6 min
COc1ccc2cc(C(C)C(=O)Oc3ccc(-c4cc(=S)ss4)cc3)ccc2c1 (stereo not drawn) | 3.1 min | 1040 µM | 1120 µM | 
O=C(/C=C/c1ccccc1)Oc1ccc(-c2cc(=S)ss2)cc1 | 1.9 min | 536 µM | 1080 µM | 
CC(C(=O)Oc1ccc(-c2cc(=S)ss2)cc1)c1cccc(C(=O)c2ccccc2)c1 (stereo not drawn) | 3.4 min | 544 µM | 1280 µM | 
CC(C)Cc1ccc(C(C)C(=O)Oc2ccc(-c3cc(=S)ss3)cc2)cc1 (stereo not drawn) | 1.4 min | 889 µM | 923 µM | Activity (RAW264.7 [3]): Dose-dependent effect; viability at 24 h, up to 100 µM [15]: 70 to 110%; fold change (FC) (RAW264.7 [7]): >3; Activity (RAW264.7 [8]): Dose-dependent effect; Activity (RAW264.7 [9]): 5 - 20%; inhibition at 100 µM (RAW264.7 [16]): 60%; inhibition [11]: Dose-dependent effect; viability at 24 h, up to 100 µM [17]: 70 to 110%; Activity (RAW264.7 [13]): Active; Activity (RAW264.7 [14]): Active

More lines, main results first:

half-life at 40 µM [1] | Structure (SMILES) | IC50 (L02) | IC50 (HepG2) | also measured
7.1 min | NC(=S)c1ccc(OC(=O)c2ccccc2Cl)cc1 | 1090 µM | 1060 µM | 
1.8 min | COc1ccc2c(c1)c(CC(=O)Oc1ccc(-c3cc(=S)ss3)cc1)c(C)n2C(=O)c1ccc(Cl)cc1 | 337 µM | 3290 µM | Activity (RAW264.7 [3]): Dose-dependent effect; Activity (Danio rerio [4]): 2%; Activity (RAW264.7 [5]): Non-Toxic; Activity (Danio rerio [6]): Toxic; fold change (FC) (RAW264.7 [7]): <=2; Activity (RAW264.7 [8]): Dose-dependent effect; Activity (RAW264.7 [9]): 5 - 20%; inhibition (RAW264.7 [10]): Active; inhibition [11]: Dose-dependent effect; Activity (RAW264.7 [12]): Non-Toxic; Activity (RAW264.7 [13]): Active; Activity (RAW264.7 [14]): Active
9.8 min | CC(C(=O)Oc1ccc(C(N)=S)cc1)c1cccc(C(=O)c2ccccc2)c1 (stereo not drawn) | 1180 µM | 1070 µM | 
4.4 min | NC(=S)c1ccc(OC(=O)/C=C/c2ccccc2)cc1 | > 800 µM | 410 µM | 
14.4 min | NC(=S)c1ccc(OC(=O)c2ccc(Cl)cc2)cc1 | > 800 µM | 1060 µM | 
3.1 min | CC1=C(CC(=O)Oc2ccc(C(N)=S)cc2)c2cc(F)ccc2/C1=C\c1ccc([S+](C)[O-])cc1 (stereo not drawn) | 1480 µM | 1080 µM | 
3.3 min | CC(C(=O)Oc1ccc(C(N)=S)cc1)c1ccc(-c2ccccc2)c(F)c1 (stereo not drawn) | > 800 µM | 1680 µM | 
13.4 min | COc1ccc2cc(C(C)C(=O)Oc3ccc(C(N)=S)cc3)ccc2c1 (stereo not drawn) [ATB-346] | 3610 µM | 228 µM | Activity (RAW264.7 [3]): Dose-dependent effect; viability at 24 h, up to 100 µM [15]: 70 to 110%; fold change (FC) (RAW264.7 [7]): <=2; Activity (RAW264.7 [8]): Dose-dependent effect; inhibition (RAW264.7 [10]): Active; inhibition [11]: Dose-dependent effect; viability at 24 h, up to 100 µM [17]: 70 to 110%; Activity (RAW264.7 [13]): Active; Activity (RAW264.7 [14]): Active
